From PubChem BioAssay
Rows were chosen to be rich in hits. Some 2.6% of all compounds tested hit in one or more screens of this group.
esBAF inh – SWI/SNF esBAF complex inhibition. mouse ES cells, Bmi1-luciferase knock-in reporter, 24 h; 100% = twice the neutral-well signal. reporter increase, % at 12.5 µM. 350,000 tested, 2% active. AID 602393; in the data active means activation above about 40%;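 further: a rise in the Bmi1 reporter signal indicates esBAF inhibition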
SMARCA2 act – increases SMARCA2 function in MMTV reporter cells. MG213 cells, MMTV-luciferase reporter, dexamethasone, overnight. activation, % at 9.1 µM. 370,000 tested, 1% active. AID 652017; in the data active means activation above about 7.8%
ARFGAP1 inh – rat ARFGAP1 inhibition. inhibition, % at 16.5 µM. Arfgap1-stimulated ARF1 GTP hydrolysis, GDP FP detection. AID 651572. 360,000 tested, 0.26% active;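 active means inhibition above a per-plate limit, mean inhibition of low control wells plus 3 SD, cut at about 25% in these data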
Target sequence (Q62848 1-136 limits assumed): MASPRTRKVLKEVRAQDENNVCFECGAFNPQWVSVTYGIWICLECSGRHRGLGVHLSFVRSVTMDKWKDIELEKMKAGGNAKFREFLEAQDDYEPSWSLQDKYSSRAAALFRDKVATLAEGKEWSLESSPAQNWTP
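Repeats: one replicate per compound; assay system: rat Arfgap1 catalytic domain, aa 1-136; times: enzyme reaction 120 min at 25 °C after 20 min preincubation; detection: FP of antibody-bound GDP Alexa 633 tracer, ex 620/em 688 nm; benchmarks: high control wells lacking Arfgap1, low control full reaction with DMSO; reagent: human ARF1(Δ1-17)-GTP substrate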
ASAP1 inh – blocks human ASAP1-stimulated Arf1 GTP hydrolysis. Q9ULH1. GDP FP detection. inhibition, % at 16.5 µM. 360,000 tested, 0.19% active. AID 624377; in the data active means inhibition above about 25%
Target sequence (Q9ULH1 325-724 limits assumed): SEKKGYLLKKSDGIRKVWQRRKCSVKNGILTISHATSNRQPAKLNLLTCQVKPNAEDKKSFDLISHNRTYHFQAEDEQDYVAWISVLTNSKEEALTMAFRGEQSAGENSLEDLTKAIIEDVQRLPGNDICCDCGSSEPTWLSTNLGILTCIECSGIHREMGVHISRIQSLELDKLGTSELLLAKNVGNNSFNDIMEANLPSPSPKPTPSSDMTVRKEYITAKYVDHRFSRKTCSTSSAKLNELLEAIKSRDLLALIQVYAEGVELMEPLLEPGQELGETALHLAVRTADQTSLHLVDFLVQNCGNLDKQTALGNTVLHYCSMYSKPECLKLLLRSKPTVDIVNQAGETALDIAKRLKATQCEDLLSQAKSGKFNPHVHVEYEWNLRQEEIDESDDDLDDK
ASAP1 GAP conf – ASAP1 inhibition confirmed; shares compounds with ASAP1 inh; ASAP1-stimulated Arf1 GTPase, GDP fluorescence polarization; inhibition, % at 16.5 µM; 620 tested, 37% active;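 active means mean inhibition over triplicates exceeds the hit threshold derived for the earlier primary screening run, cut at about 25% in these data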
Large screens that a line does not name were inactive (follow-up assays come after a bar, where shown).

CCOC(=O)c1sc(NC(=O)CNCc2cccnc2)c(C(=O)OCC)c1C	ASAP1 inh 36.9 | ASAP1 GAP conf inactive
CCOC(=O)C1=C(C)OC2(O)c3ccccc3C(=O)C12O (stereo not drawn)	ASAP1 inh 47.2 | ASAP1 GAP conf inactive
COc1ccc(S(=O)(=O)N2CCc3ccccc32)cc1C(=O)OCC(=O)c1c(N)n(C)c(=O)n(C)c1=O	ASAP1 inh 25.8 (no result: esBAF inh) | ASAP1 GAP conf inactive
COc1cccc(-c2ccc3c(c2)O[C@@H](CN(C)Cc2cncnc2)[C@H](C)CN([C@@H](C)CO)S3(=O)=O)c1	none (no result: SMARCA2 act, ARFGAP1 inh, ASAP1 inh)
O=C(O)CC1(CC(=O)Nc2cc(F)ccc2Cl)CCCCC1	ASAP1 inh 24.8 | ASAP1 GAP conf inactive
CNC(=O)COC(=O)/C=C/c1ccco1	ASAP1 inh 27.5 (no result: esBAF inh) | ASAP1 GAP conf inactive
CCCOc1ccc(C(=O)N2CCCc3ccccc32)cc1	none
N#Cc1cn(CC(=O)NCCc2c[nH]c3ccccc23)c2ccccc12	ASAP1 inh 26.6 | ASAP1 GAP conf inactive
Cc1ccc(S(=O)(=O)N[C@@H]2C=C[C@H](CC(=O)N3CCc4ccccc4C3)O[C@@H]2CO)cc1	none (no result: SMARCA2 act, ARFGAP1 inh, ASAP1 inh)
COc1cc2oc3ccc(C#Cc4ccccn4)cc3c(=O)c2cc1OC	ASAP1 inh 31.0 | ASAP1 GAP conf 40.1
Nc1ccc(Oc2cccc(Oc3ccc(N)cc3)c2)cc1	ASAP1 inh 28.1 (no result: esBAF inh) | ASAP1 GAP conf inactive
CCCC#Cc1cnc2c(c1)C(=O)N([C@@H](C)CO)C[C@@H](C)[C@@H](CN(C)S(C)(=O)=O)O2	none (no result: SMARCA2 act, ARFGAP1 inh, ASAP1 inh)
Cc1noc(C)c1S(=O)(=O)Nc1ccc2c(c1)C(=O)N([C@H](C)CO)C[C@H](C)[C@H](CN(C)C(=O)Nc1ccc3c(c1)OCO3)OCCCC[C@H](C)O2	none (no result: SMARCA2 act, ARFGAP1 inh, ASAP1 inh)
Cc1ccc(C(=O)NCCC2=CCCCC2)cc1S(=O)(=O)N1CCCCC1	ASAP1 inh 27.9 (no result: esBAF inh) | ASAP1 GAP conf inactive
COc1ccc(-n2nnc3c(=O)n(CC(=O)Nc4ccc5c(c4)OCCO5)cnc32)cc1OC	ASAP1 inh 108.3 | ASAP1 GAP conf 72.9
O=C(O)C1[C@H]2C(=O)N(Cc3cccs3)C[C@]23C=C[C@H]1O3 (stereo partly drawn)	ASAP1 inh 24.8 | ASAP1 GAP conf inactive
Cc1cccc(OCc2nnc(SCC(=O)Nc3ccc(N4CCOCC4)cc3)o2)c1	ASAP1 inh 31.6 | ASAP1 GAP conf inactive
COc1ccc(S(=O)(=O)Nc2ccc3c(c2)C(=O)N([C@@H](C)CO)C[C@@H](C)[C@@H](CN(C)Cc2ccccc2)OCCCC[C@H](C)O3)cc1	none (no result: SMARCA2 act, ARFGAP1 inh, ASAP1 inh)
CCOC(=O)c1[nH]c(C)c(C(=O)Nc2ccc(C)c(C)c2)c1C	ASAP1 inh 26.4 | ASAP1 GAP conf inactive
Cc1ccccc1N1CCN(C(=O)CN2C(=O)c3ccccc3C2=O)CC1	ASAP1 inh 26.1 | ASAP1 GAP conf inactive
CO[C@H]1CN(C)C(=O)c2ccc(NS(C)(=O)=O)cc2OC[C@@H](C)N(C(=O)NC(C)C)C[C@H]1C	none (no result: SMARCA2 act, ARFGAP1 inh, ASAP1 inh)
Cc1cc(NC(=O)COC(=O)COc2ccc(C(=O)c3ccccc3)cc2)no1	none
Cc1ccc(-c2csc(NC(=O)COc3ccc(N(C)S(=O)(=O)c4ccc(C)cc4)cc3)n2)cc1	ASAP1 inh 25.3 (no result: esBAF inh) | ASAP1 GAP conf inactive
COc1ccc(NC(=O)N(C)C[C@H]2Oc3ccc(NS(C)(=O)=O)cc3C(=O)N([C@@H](C)CO)C[C@H]2C)cc1	none (no result: SMARCA2 act, ARFGAP1 inh, ASAP1 inh)
O=C(Nc1nnc(C2CC2)s1)c1cccs1	none (no result: esBAF inh)
COc1cccc(NC(=O)C2(C)CCN2Cc2ccc(OC)c3ccccc23)c1 (stereo not drawn)	ASAP1 inh 28.7 | ASAP1 GAP conf inactive
Cc1ccc(NC(=O)COc2ccc(CCO)cc2-n2nc3ccccc3n2)cc1C	ASAP1 inh 26.3 | ASAP1 GAP conf inactive
Oc1oc(-c2ccccc2Br)nc1C=Nc1ccc(Br)cn1	ASAP1 inh 51.0 | ASAP1 GAP conf 110.0
COc1ccc(N2CCN(C(=O)c3cc4ccccc4o3)CC2)cc1	none
COc1ccc(NS(=O)(=O)c2ccc(NC(=S)NC(=O)C(C)C)cc2)cc1	ASAP1 inh 31.5 | ASAP1 GAP conf inactive
O=C(Nc1ccccn1)c1ccc(=O)[nH]n1	none (no result: esBAF inh)
C[C@H](CO)N1C[C@H](C)[C@@H](CN(C)C(=O)c2ccncc2)OCCCC[C@H](C)Oc2ccc(NC(=O)Cc3ccccc3)cc2C1=O	none (no result: SMARCA2 act, ARFGAP1 inh, ASAP1 inh)
O=C(Nc1ccc2c(c1)OCCO2)c1cccs1	none
Cc1ccc(S(=O)(=O)Nc2ccc(NC(=O)c3cccs3)cc2)cc1	ASAP1 inh 24.7 (no result: esBAF inh) | ASAP1 GAP conf inactive
CC(=O)Nc1ccc2c(c1)C(=O)N(C)[C@@H]1CC[C@H](CC(=O)NCCCN3CCOCC3)O[C@@H]1CO2	none (no result: SMARCA2 act, ARFGAP1 inh, ASAP1 inh)
O=C(Nc1cccc(-c2csc(Nc3ccc(Cl)cc3)n2)c1)c1ccccc1	ASAP1 inh 26.2 | ASAP1 GAP conf 26.1
CC(=O)C1=C(C)OC2(O)c3ccccc3C(=O)C12O (stereo not drawn)	ASAP1 inh 43.3 (no result: esBAF inh) | ASAP1 GAP conf inactive
Cc1ccc(CCNC(=O)c2nnn(-c3cc(C)cc(C)c3)c2N)cc1	none
O=c1cc(-c2ccc(O)c(O)c2)oc2c1ccc1ccccc12	ASAP1 inh 24.7 | ASAP1 GAP conf inactive
O=C(NCc1ccc(F)cc1)c1cnc2sccn2c1=O	none
Cc1ccccc1OCc1nc2ccccc2n1C	esBAF inh inconclusive
CC(=O)Nc1ccc(C(=O)Nc2cccc(-c3cnc4ccccc4n3)c2)cc1	ASAP1 inh 39.9 (no result: esBAF inh) | ASAP1 GAP conf 80.3
C[C@@H]1CCCCO[C@H](CN(C)Cc2ccc(Cl)c(Cl)c2)[C@@H](C)CN([C@H](C)CO)C(=O)c2cc(NC(=O)Nc3cccc4ccccc34)ccc2O1	none (no result: SMARCA2 act, ARFGAP1 inh, ASAP1 inh)
CCOc1ccc(Br)cc1S(=O)(=O)Nc1ccc(C(=O)OCC(=O)N(C)c2ccccc2)cc1	ASAP1 inh 26.3 (no result: esBAF inh) | ASAP1 GAP conf inactive
Cc1noc(C)c1S(=O)(=O)Nc1ccc2c(c1)C(=O)N([C@@H](C)CO)C[C@H](C)[C@H](CN(C)S(=O)(=O)c1ccc(Cl)cc1)O2	none (no result: SMARCA2 act, ARFGAP1 inh, ASAP1 inh)
COc1ccc(S(=O)(=O)NNC(=S)NCCc2ccccc2)c(OC)c1	ASAP1 inh 25.5 | ASAP1 GAP conf inactive
O=C(CNC(=O)c1ccc(Cl)cc1Cl)NCCCn1ccnc1	ASAP1 inh 28.8 (no result: esBAF inh) | ASAP1 GAP conf inactive
N#Cc1c(-c2cccc(Br)c2)cc(-c2cccnc2)nc1N	ASAP1 inh 28.0 (no result: esBAF inh) | ASAP1 GAP conf inactive
COc1ccc(C(=O)Nc2ccccc2C(=O)NCc2cccnc2)cc1OC	none (no result: esBAF inh)
C[C@@H]1CN([C@H](C)CO)C(=O)c2cccc(NC(=O)c3ccncc3)c2O[C@H]1CN(C)S(C)(=O)=O	none (no result: SMARCA2 act, ARFGAP1 inh, ASAP1 inh)
Cc1ccc(S(=O)(=O)c2c(N)n(CCC(C)C)c3nc4ccccc4nc23)cc1	ASAP1 inh 24.8 | ASAP1 GAP conf inactive
CCOC(=O)C(C(=O)Nc1cccc(C)n1)C1CCCCC1 (stereo not drawn)	ASAP1 inh 26.1 | ASAP1 GAP conf inactive
COc1ccccc1NC(=O)Cn1nnc(-c2ccccc2NC(=O)c2ccco2)n1	ASAP1 inh 28.2 | ASAP1 GAP conf inactive
COn1c(SC2CCCCC2)nc2ccccc2c1=O	ASAP1 inh 74.4 | ASAP1 GAP conf inactive
C[C@@H]1CN([C@H](C)CO)C(=O)c2cc(-c3cccnc3)cnc2O[C@@H]1CN(C)C(=O)Nc1ccc(C(F)(F)F)cc1	none (no result: SMARCA2 act, ARFGAP1 inh, ASAP1 inh)
